Source: ChEMBL document CHEMBL1145835, “Novel potent 5-HT(1F) receptor agonists: structure-activity studies of a series of substituted N-[3-(1-methyl-4-piperidinyl)-1H-pyrrolo[3,2-b]pyridin-5-yl]amides” (J Med Chem, 2003)

Key:
[1] = molecular target: T1, 5-hydroxytryptamine receptor 1F (Homo sapiens, UniProt P30939); assay: In vitro binding affinity was determined by radioligand binding assay using cell line expressing human 5-hydroxytryptamine 1F receptor
T1 sequence (P30939 whole entry): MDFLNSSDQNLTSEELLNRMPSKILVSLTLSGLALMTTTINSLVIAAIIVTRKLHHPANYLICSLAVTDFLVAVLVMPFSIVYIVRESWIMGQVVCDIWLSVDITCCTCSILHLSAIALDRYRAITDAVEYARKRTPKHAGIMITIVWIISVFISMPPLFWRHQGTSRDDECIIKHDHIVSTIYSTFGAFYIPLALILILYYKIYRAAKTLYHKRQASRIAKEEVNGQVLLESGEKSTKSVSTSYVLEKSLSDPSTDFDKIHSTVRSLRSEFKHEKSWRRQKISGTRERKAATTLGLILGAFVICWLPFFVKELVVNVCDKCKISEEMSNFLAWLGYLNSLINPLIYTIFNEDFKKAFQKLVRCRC
Summary of the method: (§1)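 Ki (nM) from radioligand binding on cell lines each expressing one human serotonin receptor subtype. Values are means of at least three determinations with SEM. ND: Ki not determined, when a 10⁻⁷ M test ligand gave <50% displacement of radioligand.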

[2] = molecular target: T2, 5-hydroxytryptamine receptor 1F (Homo sapiens) (UniProt P30939); assay: Maximum stimulation of [35S]GTP-gamma-S, binding expressed relative to the maximal effect of 5-hydroxytryptamine […]; type: functional
T2 sequence (whole entry): T1 sequence (P30939 whole entry)

[3] = molecular target: 5-hydroxytryptamine receptor 1B (Homo sapiens, UniProt P28222); assay: In vitro binding affinity by radioligand binding assay using cell line expressing human 5-hydroxytryptamine 1B receptor
Summary of the method: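 Ki (nM) from radioligand binding on cell lines each expressing one human serotonin receptor subtype. Values are means of at least three determinations with SEM.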

[4] = molecular target: 5-hydroxytryptamine receptor 1D (Homo sapiens, UniProt P28221); assay: In vitro binding affinity by radioligand binding assay using cell line expressing human 5-hydroxytryptamine 1D receptor; summary of the method: as §1
[5] = molecular target: T1, 5-hydroxytryptamine receptor 1F; assay: In vitro effective concentration for stimulation of [35S]GTP-gamma-S, binding in mouse LM(tk-)cells expressing the human 5-hydroxytryptamine 1F receptor; type: functional
[6] = molecular target: T3, 5-hydroxytryptamine receptor 1A (Homo sapiens, UniProt P08908); assay: In vitro binding affinity by radioligand binding assay using cell line expressing human 5-hydroxytryptamine 1A receptor; summary of the method: as §1
T3 sequence (P08908 whole entry): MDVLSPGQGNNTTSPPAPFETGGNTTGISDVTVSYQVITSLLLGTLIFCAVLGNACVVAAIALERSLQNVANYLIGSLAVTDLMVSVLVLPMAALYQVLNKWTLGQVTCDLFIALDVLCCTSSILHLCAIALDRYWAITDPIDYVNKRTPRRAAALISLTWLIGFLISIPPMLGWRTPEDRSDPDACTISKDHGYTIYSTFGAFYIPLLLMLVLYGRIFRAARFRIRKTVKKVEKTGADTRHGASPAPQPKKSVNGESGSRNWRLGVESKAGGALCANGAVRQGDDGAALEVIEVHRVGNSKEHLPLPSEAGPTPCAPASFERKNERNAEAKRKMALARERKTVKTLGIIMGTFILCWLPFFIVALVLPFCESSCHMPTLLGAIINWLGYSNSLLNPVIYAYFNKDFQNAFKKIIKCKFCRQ

[7] = system: Cavia porcellus; assay: In vivo efficacy in neurogenic plasma protein extravasation screen using guinea pig neurogenic PPE assay (1 ng/kg, po) at 1 hr postdose; type: functional
Summary of the method: (§2)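 Guinea pig neurogenic dural PPE screen. Single oral dose of 1 ng/kg, then unilateral trigeminal ganglion stimulation with Evan's blue-labelled plasma protein leakage. Read-out is the fluorescence ratio of stimulated to unstimulated dura at 1 h or 24 h postdose. A ratio near 1 means full efficacy; near 1.8 means ineffective.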

[8] = species on record: Oryctolagus cuniculus; assay: In vitro contractile response in rabbit saphenous vein; type: functional
Summary of the method: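 Rabbit saphenous vein rings. Maximal contraction is expressed as % of the contraction induced by KCl (67 mM), with the concentration giving the maximal response recorded. Means (SEM) of three to seven determinations.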

[9] = system: Cavia porcellus; assay: In vivo efficacy in neurogenic plasma protein extravasation screen using guinea pig neurogenic PPE assay (1 ng/kg, po) at 24 hr postdose; type: functional; summary of the method: as §2

Chain of 5-hydroxytryptamine receptor 1B (P28222 whole entry): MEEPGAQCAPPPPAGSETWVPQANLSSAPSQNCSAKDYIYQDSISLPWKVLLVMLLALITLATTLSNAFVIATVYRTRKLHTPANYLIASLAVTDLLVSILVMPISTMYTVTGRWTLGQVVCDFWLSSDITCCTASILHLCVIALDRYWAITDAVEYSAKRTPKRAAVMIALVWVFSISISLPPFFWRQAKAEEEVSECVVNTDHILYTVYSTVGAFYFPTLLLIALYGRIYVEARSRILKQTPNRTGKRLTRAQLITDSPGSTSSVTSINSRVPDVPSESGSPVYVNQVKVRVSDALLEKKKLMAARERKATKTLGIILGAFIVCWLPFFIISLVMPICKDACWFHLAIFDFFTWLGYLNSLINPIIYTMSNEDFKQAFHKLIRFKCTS
Chain of 5-hydroxytryptamine receptor 1D (P28221 whole entry): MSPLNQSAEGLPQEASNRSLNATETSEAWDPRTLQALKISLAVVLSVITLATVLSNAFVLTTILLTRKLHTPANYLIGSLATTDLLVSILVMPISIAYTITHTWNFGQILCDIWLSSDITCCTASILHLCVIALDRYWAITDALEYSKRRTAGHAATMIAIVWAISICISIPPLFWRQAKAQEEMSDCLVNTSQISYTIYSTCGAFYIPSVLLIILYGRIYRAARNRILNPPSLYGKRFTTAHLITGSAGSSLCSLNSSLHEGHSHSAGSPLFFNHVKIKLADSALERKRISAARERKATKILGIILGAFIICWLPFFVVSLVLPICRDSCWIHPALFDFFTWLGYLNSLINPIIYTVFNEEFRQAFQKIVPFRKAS

Structure (SMILES)	Ki [1] [µM]	Emax [2] [%]	Ki [3] [µM]	Ki [4] [µM]	EC50 [5] [µM]	Ki [6] [µM]	Efficacy [7]	Response [8] [%]	Efficacy [9]
CN1CCC(c2c[nH]c3ccc(NC(=O)c4ccco4)nc23)CC1	0.013	82	1.1	0.93	0.011	0.56			
CNC(=O)Nc1ccc2[nH]cc(C3CCN(C)CC3)c2n1	0.0025		0.014	0.0085					
COc1ccccc1C(=O)Nc1ccc2[nH]cc(C3CCN(C)CC3)c2n1	0.02		0.75			0.02			
Cc1cccc(C(=O)Nc2ccc3[nH]cc(C4CCN(C)CC4)c3n2)c1	0.0058		1.2	0.49		0.1			
CN1CCC(c2c[nH]c3ccc(NC(=O)c4ccccc4)nc23)CC1	0.0073		0.82	1		0.072	1.1	0	1.6
CCCCN1CCC(c2c[nH]c3ccc(NC(=O)c4ccc(F)cc4)nc23)CC1	0.014								
CC(=O)Nc1cc2c(C3CCN(C)CC3)c[nH]c2cn1	0.21			0.039		0.002			
CN1CCC(c2c[nH]c3ccc(NC(=O)C4CC4)nc23)CC1	0.0098	77	1.7	1.8	0.034	1.4	1.4	2.3	
CN1CCC(c2c[nH]c3ccc(NC(=O)c4ccc([N+](=O)[O-])cc4)nc23)CC1	0.0077		0.27	0.34		0.038			
CCCCC(=O)Nc1ccc2[nH]cc(C3CCN(C)CC3)c2n1	0.014								
CC(=O)Nc1ccc2[nH]cc(C3CCNCC3)c2n1	0.045								
CN1CCC(c2c[nH]c3ccc(NC(=O)c4cccc([N+](=O)[O-])c4)nc23)CC1	0.042		0.39	0.33		0.13			
CCN1CC=C(c2c[nH]c3ccc(NC(=O)c4ccc(F)cc4)nc23)CC1	0.025								
CCCCCC(=O)Nc1ccc2[nH]cc(C3CCN(C)CC3)c2n1	0.013								
CC(=O)Nc1ccc2[nH]cc(C3CCN(C)CC3)c2c1	0.0097		0.39	0.15		0.068			
CN1CCC(c2c[nH]c3ccc(NC(=O)c4cccc(C#N)c4)nc23)CC1	0.011		0.59			0.1			
Cc1ccc(C(=O)Nc2ccc3[nH]cc(C4CCN(C)CC4)c3n2)cc1	0.012					0.03			
CN1CCC(c2c[nH]c3ccc(NC(=O)C(C)(C)C)nc23)CC1	0.062								
CCN1CC=C(c2c[nH]c3ccc(NC(C)=O)nc23)CC1	0.021								
CCCCCCCC(=O)Nc1ccc2[nH]cc(C3CCN(C)CC3)c2n1	0.02		0.032	0.11					
CN1CCC(c2c[nH]c3ccc(NS(C)(=O)=O)nc23)CC1	0.019		0.61	0.38					
CN1CCC(c2c[nH]c3ccc(NC(=O)c4ccccc4[N+](=O)[O-])nc23)CC1	0.019			0.17		0.064			
CN1CCC(c2c[nH]c3ccc(NC(=O)c4ccoc4)nc23)CC1	0.0046	88	0.93	1.1	0.011	0.84			
CN1CCC(c2c[nH]c3ccc(NC(=O)c4ccc(Cl)cc4Cl)nc23)CC1	0.0041			0.083		0.0051			
Cc1ccccc1C(=O)Nc1ccc2[nH]cc(C3CCN(C)CC3)c2n1	0.012		0.15	0.44		0.106			
COc1ccc2[nH]cc(C3CCN(C)CC3)c2n1	0.023		0.11	0.023					
CN1CCC(c2c[nH]c3ccc(NC(=O)c4ccncc4)nc23)CC1	0.0084	97	0.33	0.42	0.011	0.04			

Structure (SMILES)	Ki [1] [µM]	Emax [2] [%]	Ki [3] [µM]	Ki [4] [µM]	EC50 [5] [µM]	Ki [6] [µM]	Efficacy [7]	Response [8] [%]	Efficacy [9]
CN1CCC(c2c[nH]c3cnc(NC(=O)c4ccc(F)cc4)cc23)CC1	0.013		0.08	0.053		0.017			
CN1CCC(c2c[nH]c3ccc(NC(=O)c4cccs4)nc23)CC1	0.0071	61	0.39	0.65	0.015	0.35			
CN1CCC(c2c[nH]c3ccc(OS(C)(=O)=O)nc23)CC1	0.0047		0.025	0.008					
CN1CCC(c2c[nH]c3ccc(NC(=O)c4cccc(F)c4)nc23)CC1	0.011		1.6	0.69		0.135			
COc1cccc(C(=O)Nc2ccc3[nH]cc(C4CCN(C)CC4)c3n2)c1	0.016					0.098			
CN1CCC(c2c[nH]c3ccc(OS(=O)(=O)c4ccc(F)cc4)nc23)CC1	0.0075			0.03					
CN1CCC(c2c[nH]c3cnc(NC(=O)c4ccc(F)cc4)nc23)CC1	0.067		6	1.9		0.2			
CN1CCC(c2c[nH]c3ccc(NC(=O)c4ccccn4)nc23)CC1	0.0063	63	1	0.82	0.025	0.041			
CN1CCC(c2c[nH]c3ccc(NC(=O)C4CCCCC4)nc23)CC1	0.02					0.66			
CN1CCC(c2c[nH]c3ccc(NC(=O)C4CCCC4)nc23)CC1	0.011		0.64	0.74		2			
CN1CCC(c2c[nH]c3ccc(O)nc23)CC1	0.1								
CN1CCC(c2c[nH]c3ccc(NC(=O)C4CCC4)nc23)CC1	0.0087	81	0.38	0.9	0.021	2		17	
CN1CCC(c2c[nH]c3ccc(NC(=O)c4ccsc4)nc23)CC1	0.0074	84	1	0.81	0.0094	0.4	1	0	1.6
CCNC(=O)Nc1ccc2[nH]cc(C3CCN(C)CC3)c2n1	0.0038			0.04					
CC(C)N1CCC(c2c[nH]c3ccc(NC(=O)c4ccc(F)cc4)nc23)CC1	0.03								
CN1CCC(c2c[nH]c3ccc(NC(=O)c4ccccc4F)nc23)CC1	0.019					0.042			
CN1CCC(c2c[nH]c3ccc(NC(=O)c4ccc(F)cc4)cc23)CC1	0.0021			0.43		0.022			
CCCC(=O)Nc1ccc2[nH]cc(C3CCN(C)CC3)c2n1	0.0069	94			0.013			12.4	
CC(=O)Nc1ncc2[nH]cc(C3CCN(C)CC3)c2n1	0.22		2.9	0.47		0.78			
CCN1CCC(c2c[nH]c3ccc(NC(=O)c4ccc(F)cc4)nc23)CC1	0.17								
O=C(Nc1ccc2[nH]cc(C3CCN(CCc4ccccc4)CC3)c2n1)c1ccc(F)cc1	0.075								
CN1CCC(c2c[nH]c3ccc(N)nc23)CC1	0.1		0.8	0.42					
CN1CCC(c2c[nH]c3ccc(NS(=O)(=O)c4ccc(F)cc4)nc23)CC1	0.027								
CCC(=O)Nc1ccc2[nH]cc(C3CCNCC3)c2n1	0.035								
O=C(Nc1ccc2[nH]cc(C3CCNCC3)c2n1)c1ccc(F)cc1	0.0095								
CN1CCC(c2c[nH]c3ccc(NC(=O)Nc4ccc(F)cc4)nc23)CC1	0.011		0.0032	0.0038					
CCCN1CCC(c2c[nH]c3ccc(NC(=O)c4ccc(F)cc4)nc23)CC1	0.018								
